# Test results taken from ChEMBL document CHEMBL4270578, “Synthesis and cytotoxic studies of novel 5-phenylisatin derivatives and their anti-migration and anti-angiogenic evaluation” (Eur J Med Chem, 2018).
# Active and inactive are the calls of the source. The calls are words filed in the database; no cut-off is given here.
# Experiments:
# K562 [1] = test: Induction of apoptosis in human K562 cells assessed as viable cells at 30 nM after 24 hrs by Annexin V-FITC/propidium iodide staining-based flow cytometric analysis (reference value: 95.8%); type: functional; conditions: K562, 24 h, read-out: Activity
# K562 [2] = test: Induction of apoptosis in human K562 cells assessed as viable cells at 30 nM after 6 hrs by Annexin V-FITC/propidium iodide staining-based flow cytometric analysis (reference value: 95.8%); type: functional; conditions: K562, 6 h, read-out: Activity
# K562 [3] = test: Induction of apoptosis in human K562 cells assessed as viable cells at 30 nM after 48 hrs by Annexin V-FITC/propidium iodide staining-based flow cytometric analysis (reference value: 95.8%); type: functional; conditions: K562, 48 h, read-out: Activity
# K562 [4] = test: Induction of apoptosis in human K562 cells assessed as viable cells at 300 nM after 12 hrs by Annexin V-FITC/propidium iodide staining-based flow cytometric analysis (reference value: 95.6%); type: functional; conditions: K562, 12 h, read-out: Activity
# K562 [5] = test: Antiproliferative activity against human K562 cells after 48 hrs by MTT assay; type: functional, cell-based; conditions: K562, 48 h
# Procedure, shortened: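 MTT assay on K562 cells (RPMI-1640, 10% FBS) plated at 5 × 10^4 cells/ml for 2 h, then exposed to 10–100,000 nM compound for 48 h. MTT (5 mg/mL stock) added for 4 h before absorbance read. Viability normalized to DMSO controls (100%); IC50 from nonlinear regression, three independent assays.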
# HUVEC = test: Antiangiogenic activity against HUVEC assessed as inhibition of tube formation after 12 hrs by microscopic analysis; type: functional, cell-based; conditions: Homo sapiens
# Procedure, shortened: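 Matrigel (13.9 mg/mL) polymerized 30 min at 37 °C. HUVECs (1 × 10^5 cells/well) in Ham's F-12 + 10% FBS plated on the gel; after 40 min, DMSO or compound (10, 30, 100 nM) added. Incubated 12 h at 37 °C, 5% CO2; capillary-like tube formation photographed by microscopy.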
# HepG2 [6] = test: Antiproliferative activity against human HepG2 cells after 48 hrs by MTT assay; type: functional, cell-based; conditions: HepG2, 48 h
# K562 [7] = test: Induction of apoptosis in human K562 cells assessed as early apoptotic cells at 30 nM after 24 hrs by Annexin V-FITC/propidium iodide staining-based flow cytometric analysis (reference value: 1.9%); type: functional
# K562 [8] = test: Induction of apoptosis in human K562 cells assessed as late apoptotic cells at 30 nM after 12 hrs by Annexin V-FITC/propidium iodide staining-based flow cytometric analysis (reference value: 2.2%); type: functional
# HepG2 [9] = test: Anti-migratory activity against human HepG2 cells after 24 hrs by DAPI staining-based transwell assay; type: functional, cell-based
# Procedure, shortened: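 HepG2 cells in serum-free DMEM, 2 × 10^5 cells/well, placed in upper compartment of polycarbonate filter inserts; lower chamber DMEM + 10% FBS. Compound or DMSO added after 30 min; 24 h at 37 °C, 5% CO2. Filters methanol-fixed and DAPI-stained, non-migrated cells swabbed off. Migrated cells on the lower side counted in three random fields.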
# K562 [10] = test: Induction of apoptosis in human K562 cells assessed as late apoptotic cells at 30 nM after 6 hrs by Annexin V-FITC/propidium iodide staining-based flow cytometric analysis (reference value: 2.2%); type: functional
# HepG2 [11] = test: Anti-migratory activity against human HepG2 cells at 10 nM after 48 hrs by wound-healing assay relative to control; type: functional
# Procedure, shortened: (§1)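 HepG2 cells seeded at 2 × 10^5 cells/well in DMEM and grown 24 h. Monolayer scratched with a 10 μl pipette tip, then PBS-washed three times. Treated with DMSO or compound (10, 30, 100 nM) at 37 °C, 5% CO2, imaged by microscopy at 0–48 h. Migration distance measured; inhibition ratio calculated against DMSO control.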
# K562 [12] = test: Induction of apoptosis in human K562 cells assessed as late apoptotic cells at 300 nM after 12 hrs by Annexin V-FITC/propidium iodide staining-based flow cytometric analysis (reference value: 2.1%); type: functional
# K562 [13] = test: Induction of apoptosis in human K562 cells assessed as viable cells at 300 nM after 24 hrs by Annexin V-FITC/propidium iodide staining-based flow cytometric analysis (reference value: 95.6%); type: functional; conditions: K562, 24 h, read-out: Activity
# K562 [14] = test: Induction of apoptosis in human K562 cells assessed as viable cells at 300 nM after 48 hrs by Annexin V-FITC/propidium iodide staining-based flow cytometric analysis (reference value: 95.6%); type: functional; conditions: K562, 48 h, read-out: Activity
# K562 [15] = test: Induction of apoptosis in human K562 cells assessed as necrotic cells at 300 nM after 24 hrs by Annexin V-FITC/propidium iodide staining-based flow cytometric analysis (reference value: 0%); type: functional
# K562 [16] = test: Induction of morphological changes in human K562 cells assessed as cell blebbing at 30 nM after 24 hrs; type: functional, cell-based
# Procedure, shortened: (§2)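 K562 cells kept in RPMI-1640 with 10% FBS, 2.05 mM glutamine and penicillin/streptomycin at 37 °C, 5% CO2. Exposed to 30 nM drug alongside DMSO-treated controls. Cell morphology examined by microscopy.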
# K562 [17] = test: Induction of morphological changes in human K562 cells assessed as elongation of cells at 30 nM after 6 hrs; type: functional, cell-based; procedure, shortened: as §2
# K562 [18] = test: Induction of apoptosis in human K562 cells assessed as necrotic cells at 300 nM after 6 hrs by Annexin V-FITC/propidium iodide staining-based flow cytometric analysis (reference value: 0%); type: functional
# K562 [19] = test: Induction of apoptosis in human K562 cells assessed as early apoptotic cells at 300 nM after 6 hrs by Annexin V-FITC/propidium iodide staining-based flow cytometric analysis (reference value: 2.2%); type: functional
# K562 [20] = test: Induction of apoptosis in human K562 cells assessed as viable cells at 30 nM after 12 hrs by Annexin V-FITC/propidium iodide staining-based flow cytometric analysis (reference value: 95.8%); type: functional; conditions: K562, 12 h, read-out: Activity
# K562 [21] = test: Induction of apoptosis in human K562 cells assessed as early apoptotic cells at 30 nM after 12 hrs by Annexin V-FITC/propidium iodide staining-based flow cytometric analysis (reference value: 1.9%); type: functional
# K562 [22] = test: Induction of apoptosis in human K562 cells assessed as necrotic cells at 30 nM after 12 hrs by Annexin V-FITC/propidium iodide staining-based flow cytometric analysis (reference value: 0.1%); type: functional
# K562 [23] = test: Induction of apoptosis in human K562 cells assessed as early apoptotic cells at 300 nM after 12 hrs by Annexin V-FITC/propidium iodide staining-based flow cytometric analysis (reference value: 2.2%); type: functional
# K562 [24] = test: Induction of apoptosis in human K562 cells assessed as early apoptotic cells at 30 nM after 6 hrs by Annexin V-FITC/propidium iodide staining-based flow cytometric analysis (reference value: 1.9%); type: functional
# K562 [25] = test: Induction of apoptosis in human K562 cells assessed as late apoptotic cells at 30 nM after 48 hrs by Annexin V-FITC/propidium iodide staining-based flow cytometric analysis (reference value: 2.2%); type: functional
# HepG2 [26] = test: Anti-migratory activity against human HepG2 cells at 100 nM after 48 hrs by wound-healing assay relative to control; type: functional; procedure, shortened: as §1
# K562 [27] = test: Induction of apoptosis in human K562 cells assessed as necrotic cells at 300 nM after 48 hrs by Annexin V-FITC/propidium iodide staining-based flow cytometric analysis (reference value: 0%); type: functional
smiles,measurement,setting,value
COc1ccc(CN2C(=O)C(=O)c3cc(-c4ccc(OC)cc4)ccc32)cc1,viability at 0.03 µM,K562 [1],88.5%
same,viability at 0.03 µM,K562 [2],94.4%
same,viability at 0.03 µM,K562 [3],55.6%
same,viability at 0.3 µM,K562 [4],88.1%
same,IC50,K562 [5],30 nM
same,Activity,HUVEC,Dose-dependent effect
same,IC50,HepG2 [6],50 nM
same,Activity,K562 [7],5.7%
same,Activity,K562 [8],4%
same,Activity,HepG2 [9],Dose-dependent effect
same,Activity,K562 [10],3.3%
same,Activity,HepG2 [11],11.9%
same,Activity,K562 [12],5.9%
same,viability at 0.3 µM,K562 [13],82.6%
same,viability at 0.3 µM,K562 [14],4.7%
same,Activity,K562 [15],0.2%
same,Activity,K562 [16],Active
same,Activity,K562 [17],Active
same,Activity,K562 [18],0.2%
same,Activity,K562 [19],2.4%
same,viability at 0.03 µM,K562 [20],92.8%
same,Activity,K562 [21],3.1%
same,Activity,K562 [22],0%
same,Activity,K562 [23],5.7%
same,Activity,K562 [24],2.1%
same,Activity,K562 [25],21.1%
same,Activity,HepG2 [26],47.9%
same,Activity,K562 [27],0%
